# In ChEMBL document CHEMBL1667809, “Synthesis and in vitro antibacterial activity of 7-(3-alkoxyimino-5-amino/methylaminopiperidin-1-yl)fluoroquinolone derivatives” (Bioorg Med Chem Lett, 2011):
# Columns and labels:
# [1] = tested on: Staphylococcus epidermidis; assay: Antibacterial activity against methicillin-sensitive Staphylococcus epidermidis 10-4 after 18 to 24 hrs by agar dilution method; type: functional
# Outline: (§1)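 Agar dilution on Petri dishes, each inoculated with 10⁴ cfu of the strain and incubated at 35 °C for 18–24 h. MIC read as the lowest compound concentration giving no visible growth on the plate.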
# [2] = Cytotoxicity against african green monkey Vero cells after 24 hrs; type: cell-based; settings: chlorocebus sabaeus
# Outline: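 Vero cells exposed to graded compound concentrations for 24 h, then viability assessed; CC₅₀ derived from the viability data.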
# Klebsiella pneumoniae = assay: Antibacterial activity against Klebsiella pneumoniae 10-1 after 18 to 24 hrs by agar dilution method; type: functional; outline: as §1
# Staphylococcus aureus [3] = assay: Antibacterial activity against methicillin-resistant Staphylococcus aureus 10-05 after 18 to 24 hrs by agar dilution method; type: functional
# Outline: (§2)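 Agar dilution on Petri dishes, each inoculated with 10⁴ cfu. Plates incubated at 35 °C for 18–24 h. MIC taken as the lowest test-compound concentration giving no visible growth on the plate. Reference drugs gemifloxacin, ciprofloxacin and levofloxacin run alongside for comparison.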
# Pseudomonas aeruginosa [4] = assay: Antibacterial activity against Pseudomonas aeruginosa 10-1 after 18 to 24 hrs by agar dilution method; type: functional; outline: as §1
# Staphylococcus aureus [5] = assay: Antibacterial activity against Staphylococcus aureus ATCC 25923 after 18 to 24 hrs by agar dilution method; type: functional; outline: as §1
# Pseudomonas aeruginosa [6] = assay: Antibacterial activity against Pseudomonas aeruginosa ATCC 27853 after 18 to 24 hrs by agar dilution method; type: functional; outline: as §1
# Escherichia coli [7] = assay: Antibacterial activity against Escherichia coli ATCC 25922 after 18 to 24 hrs by agar dilution method; type: functional; outline: as §1
# Streptococcus pneumoniae = assay: Antibacterial activity against Streptococcus pneumoniae 1001 after 18 to 24 hrs by agar dilution method; type: functional; outline: as §1
# Staphylococcus aureus [8] = assay: Antibacterial activity against methicillin-sensitive Staphylococcus aureus 10-04 after 18 to 24 hrs by agar dilution method; type: functional; outline: as §1
# [9] = tested on: Staphylococcus epidermidis; assay: Antibacterial activity against methicillin-resistant Staphylococcus epidermidis 10-5 after 18 to 24 hrs by agar dilution method; type: functional; outline: as §2
# Streptococcus pyogenes = assay: Antibacterial activity against Streptococcus hemolyticus 1002 after 18 to 24 hrs by agar dilution method; type: functional; outline: as §1
# Escherichia coli [10] = assay: Antibacterial activity against Escherichia coli 10-02 after 18 to 24 hrs by agar dilution method; type: functional; outline: as §1
# Staphylococcus aureus [11] = assay: Ratio of compound MIC to GMFX MIC for methicillin-sensitive Staphylococcus aureus 10-04; type: functional
# [12] = tested on: Staphylococcus epidermidis; assay: Ratio of compound MIC to LVFX MIC for methicillin-resistant Staphylococcus epidermidis 10-5; type: functional
# [13] = tested on: Staphylococcus epidermidis; assay: Ratio of compound MIC to GMFX MIC for methicillin-resistant Staphylococcus epidermidis 10-5; type: functional
# Staphylococcus aureus [14] = assay: Ratio of compound MIC to LVFX MIC for methicillin-sensitive Staphylococcus aureus 10-04; type: functional
# Staphylococcus aureus [15] = assay: Ratio of compound MIC to CPFX MIC for methicillin-sensitive Staphylococcus aureus 10-04; type: functional
# [16] = tested on: Staphylococcus epidermidis; assay: Ratio of compound MIC to CPFX MIC for methicillin-resistant Staphylococcus epidermidis 10-5; type: functional
SMILES,MIC [1] [µg/mL],CC50 at 24 h [2] [µM],MIC (Klebsiella pneumoniae) [µg/mL],MIC (Staphylococcus aureus [3]) [µg/mL],MIC (Pseudomonas aeruginosa [4]) [µg/mL],MIC (Staphylococcus aureus [5]) [µg/mL],MIC (Pseudomonas aeruginosa [6]) [µg/mL],MIC (Escherichia coli [7]) [µg/mL],MIC (Streptococcus pneumoniae) [µg/mL],MIC (Staphylococcus aureus [8]) [µg/mL],MIC [9] [µg/mL],MIC (Streptococcus pyogenes) [µg/mL],MIC (Escherichia coli [10]) [µg/mL],Ratio (Staphylococcus aureus [11]),Ratio [12],Ratio [13],Ratio (Staphylococcus aureus [14]),Ratio (Staphylococcus aureus [15]),Ratio [16]
CO/N=C1\CC(N)CN(c2c(F)cc3c(=O)c(C(=O)O)cn4c3c2OC[C@@H]4C)C1 (stereo partly drawn),4,1000,64,128,64,0.5,8,0.25,0.5,2,8,64,0.5,,,,,,
CCO/N=C1\CC(N)CN(c2nc3c(cc2F)c(=O)c(C(=O)O)cn3C2CC2)C1 (stereo not drawn),4,967,128,16,128,4,128,0.25,4,2,8,128,0.5,,,,,,
CCO/N=C1\CC(NC)CN(c2c(F)cc3c(=O)c(C(=O)O)cn(C4CC4)c3c2F)C1 (stereo not drawn),0.5,1010,> 128,4,> 128,0.5,128,0.25,1,0.25,2,128,0.5,4,2,2,4,4,
CCO/N=C1\CC(NC)CN(c2nc3c(cc2F)c(=O)c(C(=O)O)cn3C2CC2)C1 (stereo not drawn),8,731,> 128,8,> 128,2,128,0.25,4,4,16,> 128,0.25,,,,,,
C[C@H]1COc2c(N3CCN(C)CC3)c(F)cc3c(=O)c(C(=O)O)cn1c23.C[C@H]1COc2c(N3CCN(C)CC3)c(F)cc3c(=O)c(C(=O)O)cn1c23.O [LEVOFLOXACIN],2,,32,32,,0.125,,,0.015,8,8,32,,,,,,,
CNC1C/C(=N\OC)CN(c2c(F)cc3c(=O)c(C(=O)O)cn(C4CC4)c3c2OC)C1 (stereo not drawn),1,1090,128,2,128,0.5,64,0.25,0.5,0.5,4,8,0.25,4,2,2,4,4,4
CNC1C/C(=N\OC)CN(c2c(F)cc3c(=O)c(C(=O)O)cn(C4CC4)c3c2F)C1 (stereo not drawn),2,1020,128,8,128,0.25,8,0.25,1,2,2,8,0.25,,2,2,,,
CO/N=C1\CN(c2nc3c(cc2F)c(=O)c(C(=O)O)cn3C2CC2)CC1CN (stereo not drawn) [GEMIFLOXACIN],0.25,,32,4,1,0.008,2,0.015,0.008,2,8,8,0.06,,,,,,
CO/N=C1\CC(N)CN(c2c(F)cc3c(=O)c(C(=O)O)cn(C4CC4)c3c2F)C1 (stereo not drawn),4,739,128,8,128,0.25,128,0.25,0.25,0.5,8,128,0.25,4,,,4,4,
CO/N=C1\CC(N)CN(c2cc3c(cc2F)c(=O)c(C(=O)O)cn3C2CC2)C1 (stereo not drawn),8,593,64,64,> 128,0.5,2,0.25,4,4,16,128,0.25,,,,,,
CCO/N=C1\CC(NC)CN(c2c(F)cc3c(=O)c(C(=O)O)cn(C4CC4)c3c2OC)C1 (stereo not drawn),0.25,1520,128,8,128,0.5,128,0.25,1,0.5,4,128,0.25,4,2,2,4,4,4
CCO/N=C1\CC(N)CN(c2c(F)cc3c(=O)c(C(=O)O)cn(C4CC4)c3c2OC(F)F)C1 (stereo not drawn),0.25,1520,> 128,4,> 128,0.5,128,0.25,1,0.25,1,128,0.25,4,2,2,4,4,
O=C(O)c1cn(C2CC2)c2cc(N3CCNCC3)c(F)cc2c1=O [CIPROFLOXACIN],1,,32,64,1,0.25,32,,0.03,,16,64,,,,,,,
CO/N=C1\CC(N)CN(c2nc3c(cc2F)c(=O)c(C(=O)O)cn3C2CC2)C1 (stereo not drawn),2,822,128,128,128,4,128,0.25,4,8,16,128,0.25,,,,,,
CCO/N=C1\CC(N)CN(c2c(F)cc3c(=O)c(C(=O)O)cn(C4CC4)c3c2F)C1 (stereo not drawn),0.5,1320,64,4,> 128,0.25,8,0.25,0.25,0.5,4,64,0.25,4,2,2,4,4,4
CCn1cc(C(=O)O)c(=O)c2cc(F)c(N3C/C(=N/OC)CC(N)C3)c(F)c21 (stereo not drawn),16,913,> 128,32,> 128,0.25,8,0.25,0.5,0.25,16,128,0.25,,,,4,4,
CNC1C/C(=N\OC)CN(c2nc3c(cc2F)c(=O)c(C(=O)O)cn3C2CC2)C1 (stereo not drawn),2,645,> 128,128,> 128,0.5,128,0.25,4,4,16,> 128,0.25,,,,,,
CCO/N=C1\CC(N)CN(c2c(F)cc3c(=O)c(C(=O)O)cn4c3c2OC[C@@H]4C)C1 (stereo partly drawn),0.5,1240,64,4,32,0.25,8,0.25,0.25,0.5,2,8,0.25,4,4,4,4,4,8
CO/N=C1\CC(N)CN(c2c(F)cc3c(=O)c(C(=O)O)cn(C4CC4)c3c2OC(F)F)C1 (stereo not drawn),2,667,> 128,128,> 128,2,128,0.25,4,8,8,> 128,0.25,,,,,,
